For series [1], the system named is Mus musculus. The experiment in a line: Protective effect in GalN/LPS-induced ICR mouse FHF liver injury model assessed as reduction in IRAK1 protein level at 100 mg/kg, po administered 1 hr prior to GalN/LPS challenge measured after 6 hrs by Western blotting analysis relative to vehicle-treated control. More on the design: dose 100 mg/kg. In kind it is functional, organism-based. The essentials: (§1)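 Oral pretreatment in olive oil 1 h before ip GalN (800 mg/kg)/LPS (40 μg/kg); liver harvested at 6 h and stored at −75 °C. SDS-PAGE and PVDF transfer used total extract (16−20 μg) for TLR4, MyD88, TRIF, IRAK-1, TRAF6 and IRAK-M, cytosolic (16 μg) for IκB, and nuclear (12 μg) for NF-κB p65. Blots were blocked in 5% milk, given primary antibody overnight at 4 °C, developed by ECL and quantified by densitometry as fold change; n = 6−8.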

For series [2], the system named is Mus musculus. The experiment in a line: Protective effect in GalN/LPS-induced ICR mouse FHF liver injury model assessed as increase in IRAK-M protein level at 100 mg/kg, po administered 1 hr prior to GalN/LPS challenge measured after 6 hrs by Western blotting analysis relative to vehicle-treated control. It is filed as functional, organism-based. More on the design: dose 100 mg/kg. The gist of the method: as §1
A general note: Immunoblotting shows a protein as a band on a membrane.

The test system of series [3] is Mus musculus. The experiment in a line: Protective effect in GalN/LPS-induced ICR mouse FHF liver injury model assessed as reduction in TNF-alpha mRNA expression at 100 mg/kg, po administered 1 hr prior to GalN/LPS challenge measured after 6 hrs by RT-PCR analysis relative to vehicle-treated control. It is filed as functional, organism-based. On the set-up: dose 100 mg/kg. The gist of the method: (§2)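 Oral pretreatment in olive oil 1 h before ip GalN (800 mg/kg)/LPS (40 μg/kg), with liver collected at 6 h. mRNA quantified by SYBR green real-time RT-PCR. Cycling: TNF-α 45 cycles (94/65/72 °C) and IL-6 32 cycles (94/58/72 °C). Levels normalized to β-actin by the Ct method. Mean ± SEM, n = 6−8.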

For series [4], the system named is Mus musculus. The experiment in a line: Effect on liver histology in ICR mouse at 100 mg/kg, po after 1 hr by hematoxylin/eosin-labeled microscopic analysis relative to control. It is filed as ADME, organism-based. On the set-up: dose 100 mg/kg, route oral. As to conditions: in vivo. The gist of the method:
(§3)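 Liver taken 6 h after challenge, fixed in 10% neutral-buffered formalin, paraffin-embedded, cut at 5 μm, H&E-stained. One pathologist scored random nonconsecutive fields blinded at 200×; n = 6−8.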

Series [5] deals with Mus musculus. The experiment in a line: Protective effect in GalN/LPS-induced ICR mouse FHF liver injury model assessed as reduction in NF-kappaB protein level at 100 mg/kg, po administered 1 hr prior to GalN/LPS challenge measured after 6 hrs by Western blotting analysis relative to vehicle-treated control. More on the design: dose 100 mg/kg. In kind it is functional, organism-based. The essentials: as §1

For series [6], the system named is Mus musculus. The experiment in a line: Protective effect in GalN/LPS-induced ICR mouse FHF liver injury model assessed as reduction in TRAF6 protein level at 100 mg/kg, po administered 1 hr prior to GalN/LPS challenge measured after 6 hrs by Western blotting analysis relative to vehicle-treated control. In kind it is functional, organism-based. More on the design: dose 100 mg/kg. The essentials:
as §1

Series [7] has as its system Mus musculus. The experiment in a line: Protective effect in GalN/LPS-induced ICR mouse FHF liver injury model assessed as reduction in TRIF protein level at 100 mg/kg, po administered 1 hr prior to GalN/LPS challenge measured after 6 hrs by Western blotting analysis relative to vehicle-treated control. It is filed as functional, organism-based. On the set-up: dose 100 mg/kg. The gist of the method: as §1

Series [8] concerns Mus musculus. The experiment in a line: Effect on serum IL-6 level in ICR mouse at 100 mg/kg, po after 1 hr by ELISA (reference value: 73.3 +/- 13.1 pg/ml). The note with it: in vivo. It is filed as ADME, organism-based. On the set-up: dose 100 mg/kg, route oral. A general note: In an ELISA, binding on a coated surface is turned into a signal by an enzyme label.
Series [9] has as its system Mus musculus. The experiment in a line: Effect on serum IL-6 level in GalN/LPS-induced ICR mouse FHF liver injury model at 100 mg/kg, po administered 1 hr prior to GalN/LPS challenge measured after 6 hrs by ELISA (reference value: 654.1 +/- 19.7 pg/ml). In kind it is functional.
For series [10], the system named is Mus musculus. The experiment in a line: Effect on liver histology in GalN/LPS-induced ICR mouse FHF liver injury model assessed as reversal of necrosis and inflammatory cell infiltration at 100 mg/kg, po administered 1 hr prior to GalN/LPS challenge measured after 6 hrs by hematoxylin/eosin-labeled microscopic analysis. More on the design: dose 100 mg/kg. It is filed as functional, organism-based. The gist of the method:
as §3

In series [11] the test system is Mus musculus. The experiment in a line: Protective effect in po dosed GalN/LPS-induced ICR mouse FHF liver injury model assessed as survival administered 1 hr prior to GalN/LPS challenge measured up to 24 hrs. It is filed as functional, organism-based.
The test system of series [12] is Mus musculus. The experiment in a line: Protective effect in GalN/LPS-induced ICR mouse FHF liver injury model assessed as reduction in IL-6 mRNA expression at 100 mg/kg, po administered 1 hr prior to GalN/LPS challenge measured after 6 hrs by RT-PCR analysis relative to vehicle-treated control. In kind it is functional, organism-based. On the set-up: dose 100 mg/kg. The essentials:
as §2

Series [13] concerns Mus musculus. The experiment in a line: Effect on serum ALT level in GalN/LPS-induced ICR mouse FHF liver injury model at 100 mg/kg, po administered 1 hr prior to GalN/LPS challenge measured after 6 hrs (reference value: 2704 +/- 244.2 U/L). In kind it is functional.
The subject of series [14] is Mus musculus. The experiment in a line: Effect on serum TNF-alpha level in GalN/LPS-induced ICR mouse FHF liver injury model at 100 mg/kg, po administered 1 hr prior to GalN/LPS challenge measured after 6 hrs by ELISA (reference value: 250.8 +/- 5.4 pg/ml). In kind it is functional.
The test system of series [15] is Mus musculus. The experiment in a line: Effect on serum TNF-alpha level in ICR mouse at 100 mg/kg, po after 1 hr by ELISA (reference value: 42.6 +/- 1.7 pg/ml). On the set-up: dose 100 mg/kg, route oral. In kind it is ADME, organism-based. As to conditions: in vivo.
Series [16] concerns Mus musculus. The experiment in a line: Effect on serum ALT level in ICR mouse at 100 mg/kg, po after 1 hr (reference value: 57.4 +/- 8.8 U/L). The note with it: in vivo. It is filed as ADME, organism-based. On the set-up: dose 100 mg/kg, route oral.
The test system of series [17] is Mus musculus. The experiment in a line: Protective effect in GalN/LPS-induced ICR mouse FHF liver injury model assessed as reduction in TLR4 protein level at 100 mg/kg, po administered 1 hr prior to GalN/LPS challenge measured after 6 hrs by Western blotting analysis relative to vehicle-treated control. In kind it is functional, organism-based. More on the design: dose 100 mg/kg. The essentials:
as §1

In series [18] the test system is Mus musculus. The experiment in a line: Protective effect in GalN/LPS-induced ICR mouse FHF liver injury model assessed as reduction in MyD88 protein level at 100 mg/kg, po administered 1 hr prior to GalN/LPS challenge measured after 6 hrs by Western blotting analysis relative to vehicle-treated control. In kind it is functional, organism-based. More on the design: dose 100 mg/kg. The gist of the method: as §1

The test system of series [19] is Mus musculus. The experiment in a line: Protective effect in GalN/LPS-induced ICR mouse FHF liver injury model assessed as increase in I-kappaB protein level at 100 mg/kg, po administered 1 hr prior to GalN/LPS challenge measured after 6 hrs by Western blotting analysis relative to vehicle-treated control. It is filed as functional, organism-based. On the set-up: dose 100 mg/kg. The essentials: as §1

Series [20] relates to Mus musculus. The experiment in a line: Toxicity in ICR mouse assessed as survival at 100 mg/kg, po. On the set-up: dose 100 mg/kg, route oral. The note with it: in vivo. In kind it is organism-based. The gist of the method:
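One hour later they received intraperitoneal PBS vehicle in place of GalN/LPS. Survival was monitored up to 24 h, with 10 mice per survival group, alongside vehicle-only controls.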

The record followed here is ChEMBL document CHEMBL3351511, “Protective effects of lupeol against D-galactosamine and lipopolysaccharide-induced fulminant hepatic failure in mice” (J Nat Prod, 2014).

The source made the active and inactive calls. The calls are words filed in the database; no cut-off is given here.

Regarding `C=C(C)[C@@H]1CC[C@]2(C)CC[C@]3(C)[C@H](CC[C@@H]4[C@@]5(C)CC[C@H](O)C(C)(C)[C@@H]5CC[C@]43C)[C@@H]12` [LUPEOL], the outcome in [1], in series [2], in series [3], in series [5], in series [6] and in series [10] was Active. Further, the result in [12], in series [17], in [18] and in series [19] was Active. In addition, the Activity entry in series [4] was “Non-toxic”; in [8] it was 75.1 pg/mL; in series [9], 108.8 pg/mL; in [11], “Dose-dependent effect”; in series [13] it was 682 U/L; in series [14] it was 109 pg/mL. The Activity in series [15] is 41 pg/mL; in series [16], 58.1 U/L; in [20], “Non-toxic”. For the same compound, the result in series [7] was inactive.
